# Experimental data reported in ChEMBL document CHEMBL3352508, “Discovery and early clinical development of 2-{6-[2-(3,5-dichloro-4-pyridyl)acetyl]-2,3-dimethoxyphenoxy}-N-propylacetamide (LEO 29102), a soft-drug inhibitor of phosphodiesterase 4 for topical treatment of atopic dermatitis” (J Med Chem, 2014).
# Legend:
# [1] = Genotoxicity in p53 competent human TK6 cells after 24 hrs by GreenScreen HC assay; format: toxicity, cell-based; settings: tk6, 24 h
# [2] = biological target: 3',5'-cyclic-AMP phosphodiesterase 4D (Homo sapiens, UniProt Q08499); assay: Inhibition of human recombinant PDE4D after 1 hr by SPA in presence of radioactively labeled cAMP
# 3',5'-cyclic-AMP phosphodiesterase 4D, sequence (Q08499 whole entry): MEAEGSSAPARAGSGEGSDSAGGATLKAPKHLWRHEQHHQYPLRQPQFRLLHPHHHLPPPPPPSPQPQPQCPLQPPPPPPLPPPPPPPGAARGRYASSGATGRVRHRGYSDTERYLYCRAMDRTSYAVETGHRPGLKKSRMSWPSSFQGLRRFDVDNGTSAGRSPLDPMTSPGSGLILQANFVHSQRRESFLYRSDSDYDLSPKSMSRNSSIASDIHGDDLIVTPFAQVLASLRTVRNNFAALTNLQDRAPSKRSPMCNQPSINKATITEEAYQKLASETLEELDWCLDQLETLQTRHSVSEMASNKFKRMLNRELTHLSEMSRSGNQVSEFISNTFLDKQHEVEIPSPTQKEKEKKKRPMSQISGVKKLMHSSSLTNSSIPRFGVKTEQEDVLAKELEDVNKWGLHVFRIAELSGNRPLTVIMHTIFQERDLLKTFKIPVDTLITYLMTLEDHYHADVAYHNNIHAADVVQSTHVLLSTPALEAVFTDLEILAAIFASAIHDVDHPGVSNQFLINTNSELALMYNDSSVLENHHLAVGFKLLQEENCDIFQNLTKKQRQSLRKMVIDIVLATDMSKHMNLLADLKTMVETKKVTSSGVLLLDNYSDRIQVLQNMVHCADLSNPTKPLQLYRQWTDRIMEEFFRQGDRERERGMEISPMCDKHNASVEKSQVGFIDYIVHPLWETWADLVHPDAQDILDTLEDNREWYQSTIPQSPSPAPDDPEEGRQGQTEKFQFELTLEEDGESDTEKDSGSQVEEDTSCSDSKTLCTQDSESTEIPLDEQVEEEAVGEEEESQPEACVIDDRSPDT
# In short: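 Recombinant human PDE4D (NM_006203) incubated 1 h with test compound up to 10 μM, 1 × 10⁻⁵ M cAMP and 0.021 MBq radiolabelled cAMP tracer. Substrate cleavage read by binding of AMP product to SPA beads. IC₅₀ is the molar concentration giving 50% inhibition of cleavage relative to controls, reported as a range.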
# [3] = test system: PBMC; assay: Inhibition of LPS-induced TNFalpha release in human PBMC preincubated for 30 mins before LPS stimulation measured after 18 hrs by TR-FRET assay; format: functional, cell-based
# In short: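 PBMCs isolated from buffy coats (blood diluted 1:1 with saline, Lymphoprep). Supernatant TNF-α measured by TR-FRET (665/620 nm). IC₅₀ taken from inhibition curves, with LPS-stimulated and unstimulated wells as controls.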
# [4] = Solubility of the compound in medium chain triglyceride; format: physicochemical
# In short: (§1)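 Compound shaken in each vehicle for 24 h at room temperature, centrifuged, and the supernatant concentration determined by HPLC.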
# [5] = Solubility of the compound in 0.067 M phosphate buffer at pH 7.4; format: physicochemical
# In short: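 Compound shaken in 0.067 M phosphate buffer, pH 7.4, for 24 h at room temperature; after centrifugation, supernatant concentration determined by HPLC.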
# [6] = Solubility of the compound in propylene glycol; format: physicochemical; in short: as §1
# [7] = Solubility of the compound in 20 % hydroxypropyl-beta-cyclodextrin in water after 1 hr at room temperature; format: physicochemical
# In short: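 Compound shaken in the vehicle for 1 h at room temperature, centrifuged, and the supernatant concentration determined by HPLC.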
# [8] = Cmax in human at 2.5 mg/g cream administered as single topical dose up to 14 % body surface area; format: ADME, organism-based; set-up: dose 2.5 mg/g; settings: in vivo, 2500 mg/kg
# In short: (§2)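 Healthy subjects, n = 6 per group, each given a single cutaneous dose of 2.5 mg/g cream. Treated body surface area was escalated (7, 14, 30, 53%) while the amount of cream per cm² was held constant. Plasma Cmax and AUC0–48h are reported as geometric means.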
# [9] = test system: Homo sapiens; assay: Toxicity in human assessed as emesis at 2.5 mg/g cream administered as single topical dose up to 7 to 53 % body surface area; format: organism-based; settings: in vivo, topical_or_ocular
# In short: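 First-in-man safety, tolerability and pharmacokinetic study with single ascending and multiple cutaneous doses of 2.5 mg/g cream. Dose was escalated by enlarging the treated body surface area up to 53%, and emesis cases were recorded.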
# [10] = biological target: High affinity 3',5'-cyclic-AMP phosphodiesterase 7A (Homo sapiens) (UniProt Q13946); assay: Inhibition of PDE7 (unknown origin) at 1 uM
# High affinity 3',5'-cyclic-AMP phosphodiesterase 7A (Homo sapiens), sequence (Q13946 whole entry): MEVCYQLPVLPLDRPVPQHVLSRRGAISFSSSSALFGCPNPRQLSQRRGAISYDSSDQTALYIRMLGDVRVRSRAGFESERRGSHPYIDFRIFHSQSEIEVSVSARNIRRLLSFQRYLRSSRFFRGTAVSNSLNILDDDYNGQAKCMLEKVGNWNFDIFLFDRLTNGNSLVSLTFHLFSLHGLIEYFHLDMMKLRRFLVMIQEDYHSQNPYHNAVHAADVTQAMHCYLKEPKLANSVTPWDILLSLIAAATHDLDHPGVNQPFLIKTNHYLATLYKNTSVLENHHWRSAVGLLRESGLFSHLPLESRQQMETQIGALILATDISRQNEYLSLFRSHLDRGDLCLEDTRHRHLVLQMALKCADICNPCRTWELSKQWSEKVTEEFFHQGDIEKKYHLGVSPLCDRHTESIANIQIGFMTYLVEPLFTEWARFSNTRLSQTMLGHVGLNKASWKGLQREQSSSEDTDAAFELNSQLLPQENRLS
# [11] = Solubility of the compound in propylene glycol-water at 75:25 ratio after 24 hrs at room temperature; format: physicochemical; settings: propylene glycol-water 75:25; in short: as §1
# [12] = Cmax in human at 2.5 mg/g cream administered as single topical dose up to 30 % body surface area; format: ADME, organism-based; set-up: dose 2.5 mg/g; settings: in vivo, 2500 mg/kg; in short: as §2
# [13] = Toxicity in iv dosed ferret assessed as signs of nausea measured up to 2 hrs post dose; format: organism-based, Mustela putorius furo; settings: in vivo
# In short: (§3)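 Ferrets dosed iv at 0.03–1.0 mg/kg alongside vehicle groups, then observed for 2 h. Recorded: emetic episodes and prodromic signs of nausea, number of animals retching and vomiting, latency to first retch and vomit, and counts of retches and vomits.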
# [14] = test system: Mus musculus; assay: Antiinflammatory activity in topical allergic contact dermatitis mouse model assessed as inhibition of TNFalpha in tissue compound administered topically; format: functional, organism-based
# [15] = AUC (0 to 48 hrs) in human at 2.5 mg/g cream administered as single topical dose up to 7 % body surface area; format: ADME, organism-based; set-up: dose 2.5 mg/g, time < 48 hr; settings: plasma, 2500 mg/kg; in short: as §2
# [16] = biological target: Dual 3',5'-cyclic-AMP and -GMP phosphodiesterase 11A (Homo sapiens) (UniProt Q9HCR9); assay: Inhibition of PDE11 (unknown origin) at 1 uM
# Dual 3',5'-cyclic-AMP and -GMP phosphodiesterase 11A (Homo sapiens), sequence (Q9HCR9 whole entry, looked up): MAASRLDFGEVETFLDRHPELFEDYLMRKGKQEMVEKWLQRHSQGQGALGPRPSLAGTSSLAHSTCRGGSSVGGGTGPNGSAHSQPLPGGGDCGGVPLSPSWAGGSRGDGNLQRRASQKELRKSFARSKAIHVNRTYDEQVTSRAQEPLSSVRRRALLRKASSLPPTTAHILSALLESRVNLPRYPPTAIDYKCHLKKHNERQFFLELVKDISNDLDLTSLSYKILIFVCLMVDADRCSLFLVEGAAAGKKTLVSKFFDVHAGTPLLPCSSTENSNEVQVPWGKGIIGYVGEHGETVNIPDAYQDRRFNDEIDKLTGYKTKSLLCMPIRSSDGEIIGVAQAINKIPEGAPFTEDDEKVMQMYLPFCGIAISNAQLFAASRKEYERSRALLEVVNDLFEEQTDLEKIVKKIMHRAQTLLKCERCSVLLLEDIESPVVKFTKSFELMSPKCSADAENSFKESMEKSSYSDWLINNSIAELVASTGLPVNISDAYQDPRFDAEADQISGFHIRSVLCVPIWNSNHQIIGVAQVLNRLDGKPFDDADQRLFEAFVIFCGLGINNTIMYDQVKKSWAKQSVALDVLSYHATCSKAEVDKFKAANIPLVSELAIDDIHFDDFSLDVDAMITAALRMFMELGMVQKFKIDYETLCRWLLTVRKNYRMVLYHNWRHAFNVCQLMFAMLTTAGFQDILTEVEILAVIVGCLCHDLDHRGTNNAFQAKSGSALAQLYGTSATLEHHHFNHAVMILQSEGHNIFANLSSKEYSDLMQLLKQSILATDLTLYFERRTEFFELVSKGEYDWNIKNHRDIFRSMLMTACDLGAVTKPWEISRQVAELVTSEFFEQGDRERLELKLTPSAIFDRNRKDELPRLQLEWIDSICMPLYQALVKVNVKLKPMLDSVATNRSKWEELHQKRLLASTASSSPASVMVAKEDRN
# [17] = biological target: cGMP-dependent 3',5'-cyclic phosphodiesterase (Homo sapiens) (UniProt O00408); assay: Inhibition of PDE2 (unknown origin) at 1 uM
# [18] = Solubility of the compound in propylene glycol-water at 25:75 ratio after 24 hrs at room temperature; format: physicochemical; settings: propylene glycol-water 25:75; in short: as §1
# [19] = biological target: Phosphodiesterase 3 (Homo sapiens) (UniProt Q14432+Q13370); assay: Inhibition of PDE3 (unknown origin) at 1 uM; format: protein assay
# [20] = AUC (0 to 48 hrs) in human at 2.5 mg/g cream administered as single topical dose up to 30 % body surface area; format: ADME, organism-based; set-up: time < 48 hr, dose 2.5 mg/g; settings: plasma, 2500 mg/kg; in short: as §2
# [21] = biological target: cGMP-specific 3',5'-cyclic phosphodiesterase (Homo sapiens) (UniProt O76074); assay: Inhibition of PDE5 (unknown origin) at 1 uM
# [22] = Toxicity in iv dosed ferret assessed as emesis measured up to 2 hrs post dose; format: organism-based, Mustela putorius furo; settings: in vivo; in short: as §3
# [23] = test system: Mus musculus; assay: Antiinflammatory activity in topical allergic contact dermatitis mouse model assessed as inhibition of TNFalpha in tissue at 0.01 mg administered topically; format: functional
# [24] = biological target: Phosphodiesterase 1 (Homo sapiens) (UniProt P54750+Q01064+Q14123); assay: Inhibition of PDE1 (unknown origin) at 1 uM; format: protein assay
# [25] = test system: Mus musculus; assay: Antiinflammatory activity in topical allergic contact dermatitis mouse model assessed as inhibition of TNFalpha in tissue at 0.001 mg administered topically; format: functional
# [26] = biological target: Phosphodiesterase 8 (Homo sapiens) (UniProt O95263+O60658); assay: Inhibition of PDE8 (unknown origin) at 1 uM; format: protein assay
# Phosphodiesterase 8 (Homo sapiens), sequence (O60658 whole entry, looked up): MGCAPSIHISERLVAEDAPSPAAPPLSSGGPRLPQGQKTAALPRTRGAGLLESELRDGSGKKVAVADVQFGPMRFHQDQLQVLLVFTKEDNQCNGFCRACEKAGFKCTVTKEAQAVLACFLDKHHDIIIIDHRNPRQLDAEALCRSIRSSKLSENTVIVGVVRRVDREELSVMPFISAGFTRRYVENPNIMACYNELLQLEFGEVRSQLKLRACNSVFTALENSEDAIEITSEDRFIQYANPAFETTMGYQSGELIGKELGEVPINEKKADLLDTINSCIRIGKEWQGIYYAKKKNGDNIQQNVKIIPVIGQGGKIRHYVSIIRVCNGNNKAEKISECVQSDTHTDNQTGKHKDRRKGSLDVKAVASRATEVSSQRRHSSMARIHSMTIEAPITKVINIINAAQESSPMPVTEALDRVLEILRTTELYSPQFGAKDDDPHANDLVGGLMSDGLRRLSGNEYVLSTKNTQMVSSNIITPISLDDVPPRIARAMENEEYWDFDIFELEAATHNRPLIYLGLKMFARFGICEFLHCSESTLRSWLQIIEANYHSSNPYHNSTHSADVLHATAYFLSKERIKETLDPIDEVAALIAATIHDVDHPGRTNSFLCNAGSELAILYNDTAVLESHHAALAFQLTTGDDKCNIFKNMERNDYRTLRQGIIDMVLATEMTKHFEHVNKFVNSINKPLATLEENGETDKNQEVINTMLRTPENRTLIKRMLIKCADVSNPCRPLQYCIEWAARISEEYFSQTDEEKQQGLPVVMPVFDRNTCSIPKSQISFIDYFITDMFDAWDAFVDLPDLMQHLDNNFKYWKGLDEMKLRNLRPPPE
# Phosphodiesterase 8 (Homo sapiens), sequence (O95263 whole entry, looked up): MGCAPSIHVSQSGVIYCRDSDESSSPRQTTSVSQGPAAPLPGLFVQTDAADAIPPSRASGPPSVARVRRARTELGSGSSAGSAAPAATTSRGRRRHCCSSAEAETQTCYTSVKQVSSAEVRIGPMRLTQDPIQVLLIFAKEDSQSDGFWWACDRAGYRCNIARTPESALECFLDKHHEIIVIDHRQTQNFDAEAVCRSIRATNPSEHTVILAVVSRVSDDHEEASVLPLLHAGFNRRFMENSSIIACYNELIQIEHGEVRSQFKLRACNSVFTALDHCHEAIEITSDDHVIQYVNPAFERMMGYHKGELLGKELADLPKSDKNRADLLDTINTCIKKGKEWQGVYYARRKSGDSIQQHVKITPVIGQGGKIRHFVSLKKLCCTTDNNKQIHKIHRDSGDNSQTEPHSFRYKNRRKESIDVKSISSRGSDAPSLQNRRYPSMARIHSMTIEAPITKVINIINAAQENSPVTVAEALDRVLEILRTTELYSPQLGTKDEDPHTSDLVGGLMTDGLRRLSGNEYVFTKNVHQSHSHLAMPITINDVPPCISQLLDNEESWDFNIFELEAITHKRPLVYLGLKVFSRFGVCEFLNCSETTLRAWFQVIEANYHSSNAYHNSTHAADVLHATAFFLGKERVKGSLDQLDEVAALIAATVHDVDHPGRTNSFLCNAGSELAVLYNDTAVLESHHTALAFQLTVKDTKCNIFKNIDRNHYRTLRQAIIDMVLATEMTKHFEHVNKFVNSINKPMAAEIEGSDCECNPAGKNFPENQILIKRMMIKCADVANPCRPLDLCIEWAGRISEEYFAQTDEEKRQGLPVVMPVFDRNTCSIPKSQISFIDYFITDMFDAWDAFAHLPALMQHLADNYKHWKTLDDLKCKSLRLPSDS
# [27] = Cmax in human at 2.5 mg/g cream administered as single topical dose up to 53 % body surface area; format: ADME, organism-based; set-up: dose 2.5 mg/g; settings: in vivo, 2500 mg/kg; in short: as §2
# [28] = Solubility of the compound in propylene glycol-water at 50:50 ratio after 24 hrs at room temperature; format: physicochemical; settings: propylene glycol-water 50:50; in short: as §1
# [29] = biological target: cAMP and cAMP-inhibited cGMP 3',5'-cyclic phosphodiesterase 10A (Homo sapiens) (UniProt Q9Y233); assay: Inhibition of PDE10 (unknown origin) at 1 uM
# [30] = AUC (0 to 48 hrs) in human at 2.5 mg/g cream administered as single topical dose up to 14 % body surface area; format: ADME, organism-based; set-up: time < 48 hr, dose 2.5 mg/g; settings: plasma, 2500 mg/kg; in short: as §2
# [31] = AUC (0 to 48 hrs) in human at 2.5 mg/g cream administered as single topical dose up to 53 % body surface area; format: ADME, organism-based; set-up: time < 48 hr, dose 2.5 mg/g; settings: plasma, 2500 mg/kg; in short: as §2
# [32] = biological target: High affinity cGMP-specific 3',5'-cyclic phosphodiesterase 9A (Homo sapiens) (UniProt O76083); assay: Inhibition of PDE9 (unknown origin) at 1 uM
# High affinity cGMP-specific 3',5'-cyclic phosphodiesterase 9A (Homo sapiens), sequence (O76083 whole entry): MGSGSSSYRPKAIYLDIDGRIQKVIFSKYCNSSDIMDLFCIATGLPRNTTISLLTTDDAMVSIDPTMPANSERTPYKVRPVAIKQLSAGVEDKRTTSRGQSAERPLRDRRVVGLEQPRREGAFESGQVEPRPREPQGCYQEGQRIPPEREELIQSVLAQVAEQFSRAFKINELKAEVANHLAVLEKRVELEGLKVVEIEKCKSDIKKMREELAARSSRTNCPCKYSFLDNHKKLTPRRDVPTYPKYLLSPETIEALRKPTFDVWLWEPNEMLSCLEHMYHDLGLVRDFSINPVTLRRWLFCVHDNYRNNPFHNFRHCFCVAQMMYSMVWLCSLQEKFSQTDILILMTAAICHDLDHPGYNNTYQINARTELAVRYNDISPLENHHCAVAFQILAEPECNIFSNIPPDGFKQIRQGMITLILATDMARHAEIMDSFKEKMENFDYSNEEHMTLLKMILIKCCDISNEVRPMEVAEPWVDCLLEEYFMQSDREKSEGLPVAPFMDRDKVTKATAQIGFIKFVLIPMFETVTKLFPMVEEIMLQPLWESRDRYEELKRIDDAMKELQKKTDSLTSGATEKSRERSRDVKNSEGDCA
# [33] = test system: Mus musculus; assay: Antiinflammatory activity in topical allergic contact dermatitis mouse model assessed as inhibition of TNFalpha in tissue at 0.1 mg administered topically; format: functional
# [34] = Cmax in human at 2.5 mg/g cream administered as single topical dose up to 7 % body surface area; format: ADME, organism-based; set-up: dose 2.5 mg/g; settings: in vivo, 2500 mg/kg; in short: as §2
# [35] = test system: Mus musculus; assay: Antiinflammatory activity in topical allergic contact dermatitis mouse model assessed as inhibition of TNFalpha in tissue at 0.003 mg administered topically; format: functional
smiles,measurement,setting,value
COc1ccc(C(=O)Cc2c(Cl)cncc2Cl)c(OCC(=O)NCCO)c1OC,Activity,[1],Toxic
same,IC50,[2],17 nM
same,IC50,[3],22 nM
COc1ccc(C(=O)Nc2c(Cl)cncc2Cl)cc1OC1CCCC1 [PICLAMILAST],solubility,[4],2000 µg/mL
same,solubility,[5],1 µg/mL
same,solubility,[6],3300 µg/mL
same,solubility at 1 h,[7],190 µg/mL
COc1ccc(C(=O)Cc2c(Cl)cncc2Cl)cc1OC,IC50,[2],13 nM
same,IC50,[3],11 nM
COc1ccc(C(=O)Cc2c(Cl)cncc2Cl)c(OCC(=O)N(C)c2ccccc2)c1OC,IC50,[2],61 nM
same,IC50,[3],113 nM
CCCNC(=O)COc1c(C(=O)Cc2c(Cl)cncc2Cl)ccc(OC)c1OC,Cmax,[8],0.754 ng/mL
same,Activity,[9],Non-toxic
same,inhibition,[10],< 10%
same,solubility at 24 h,[11],5600 µg/mL
same,Cmax,[12],2.39 ng/mL
same,MTD at 2 h,[13],1 mg/kg
same,solubility,[4],6700 µg/mL
same,inhibition,[14],Dose-dependent effect
same,AUC(0-t) at 48 h,[15],5.45 ng·h/mL
same,IC50,[2],5 nM
same,inhibition,[16],< 10%
same,inhibition,[17],< 10%
same,solubility at 24 h,[18],135 µg/mL
same,solubility,[5],14 µg/mL
same,inhibition,[19],< 10%
same,AUC(0-t) at 48 h,[20],49.2 ng·h/mL
same,inhibition,[21],< 10%
same,MTD at 2 h,[22],1 mg/kg
same,inhibition (INH),[23],91%
same,inhibition,[24],< 10%
same,inhibition (INH),[25],33%
same,inhibition,[26],< 10%
same,Cmax,[27],5.07 ng/mL
same,IC50,[3],16 nM
same,solubility,[6],24000 µg/mL
same,solubility at 24 h,[28],1300 µg/mL
same,inhibition,[29],< 10%
same,AUC(0-t) at 48 h,[30],14.9 ng·h/mL
same,solubility at 1 h,[7],220 µg/mL
same,AUC(0-t) at 48 h,[31],100 ng·h/mL
same,inhibition,[32],< 10%
same,inhibition (INH),[33],100%
same,Cmax,[34],0.279 ng/mL
COc1ccc(C(=O)Cc2c(Cl)cncc2Cl)c(OC)c1OC1CCCC1,IC50,[2],2010 nM
same,IC50,[3],9470 nM
COc1ccc(C(=O)Nc2c(Cl)cncc2Cl)cc1OC,IC50,[2],17 nM
same,IC50,[3],19 nM
CCOc1c(OC)ccc(C(=O)Cc2c(Cl)cncc2Cl)c1OC,IC50,[2],81 nM
same,IC50,[3],259 nM
COc1ccc(C(=O)Cc2c(Cl)c[n+]([O-])cc2Cl)c(OCC(=O)NCc2ccccc2)c1OC,IC50,[2],5 nM
same,IC50,[3],11 nM
COCCNC(=O)COc1c(C(=O)Cc2c(Cl)cncc2Cl)ccc(OC)c1OC,Activity,[1],Non-toxic
same,IC50,[2],13 nM
same,IC50,[3],17 nM
CCCCC(=O)O[C@]1(C(=O)CO)[C@@H](C)C[C@H]2[C@@H]3CCC4=CC(=O)C=C[C@]4(C)[C@@]3(F)[C@@H](O)C[C@@]21C [BETAMETHASONE VALERATE],inhibition (INH),[35],75%
COc1ccc(C(=O)Cc2c(Cl)cncc2Cl)c(OCCc2ccc(O)cc2)c1OC,IC50,[2],8 nM
same,IC50,[3],30 nM
